Experiments:
HCT-15 = test: Cytotoxicity against human HCT15 cells assessed as cell growth at 10^-5 M after 48 hrs by SRB assay; format: functional; settings: HCT-15, 48 h, read-out: Activity
Procedure, shortened: (§1)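 NCI 60 single-dose screen at 10^-5 M. Cells in RPMI 1640 with 5% FBS and 2 mM L-glutamine, preincubated 24 h at 37 °C/5% CO2. Drug from DMSO stock, then 48 h exposure. TCA fixation, SRB staining, absorbance at 515 nm. Result given as percent growth of treated cells relative to untreated control.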

SNB-75 = test: Cytotoxicity against human SNB75 cells assessed as cell growth at 10^-5 M after 48 hrs by SRB assay; format: functional; settings: SNB-75, 48 h, read-out: Activity
Procedure, shortened: (§2)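 NCI 60-panel single-dose primary screen at 10^-5 M. Cells are grown in RPMI 1640 with 5% FBS and 2 mM L-glutamine and preincubated 24 h at 37 °C. Drug exposure is 48 h. Cells are TCA-fixed, stained with SRB and absorbance is read at 515 nm. Results are reported as percent growth of treated cells versus untreated controls, corrected using time-zero plates.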

RPMI-8226 = test: Cytotoxicity against human RPMI8226 cells assessed as cell growth at 10^-5 M after 48 hrs by SRB assay; format: functional; settings: RPMI-8226, 48 h, read-out: Activity; procedure, shortened: as §2
M14 = test: Cytotoxicity against human M14 cells assessed as cell growth at 10^-5 M after 48 hrs by SRB assay; format: functional; settings: M14, 48 h, read-out: Activity; procedure, shortened: as §1
MOLT-4 = test: Cytotoxicity against human MOLT4 cells assessed as cell growth at 10^-5 M after 48 hrs by SRB assay; format: functional; settings: MOLT-4, 48 h, read-out: Activity; procedure, shortened: as §2
MDA-MB-468 = test: Cytotoxicity against human MDA-MB-468 cells assessed as cell growth at 10^-5 M after 48 hrs by SRB assay; format: functional; settings: MDA-MB-468, 48 h, read-out: Activity; procedure, shortened: as §2
HOP-62 = test: Cytotoxicity against human HOP62 cells assessed as cell growth at 10^-5 M after 48 hrs by SRB assay; format: functional; settings: HOP-62, 48 h, read-out: Activity; procedure, shortened: as §1
SF-295 = test: Cytotoxicity against human SF295 cells assessed as cell growth at 10^-5 M after 48 hrs by SRB assay; format: functional; settings: SF-295, 48 h, read-out: Activity; procedure, shortened: as §2
SK-OV-3 = test: Cytotoxicity against human SKOV3 cells assessed as cell growth at 10^-5 M after 48 hrs by SRB assay; format: functional; settings: SK-OV-3, 48 h, read-out: Activity; procedure, shortened: as §2
HCT-116 = test: Cytotoxicity against human HCT116 cells assessed as cell growth at 10^-5 M after 48 hrs by SRB assay; format: functional; settings: HCT-116, 48 h, read-out: Activity; procedure, shortened: as §1
NCI-H322M = test: Cytotoxicity against human NCI-H322M cells assessed as cell growth at 10^-5 M after 48 hrs by SRB assay; format: functional; settings: read-out: Activity; procedure, shortened: as §2
Malme-3M = test: Cytotoxicity against human MALME-3M cells assessed as cell growth at 10^-5 M after 48 hrs by SRB assay; format: functional; settings: read-out: Activity; procedure, shortened: as §1
SF-268 = test: Cytotoxicity against human SF268 cells assessed as cell growth at 10^-5 M after 48 hrs by SRB assay; format: functional; settings: SF-268, 48 h, read-out: Activity; procedure, shortened: as §2
SW-620 = test: Cytotoxicity against human SW620 cells assessed as cell growth at 10^-5 M after 48 hrs by SRB assay; format: functional; settings: SW-620, 48 h, read-out: Activity
Procedure, shortened: (§3)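 NCI primary single-dose screen at 10^-5 M. Cells grown in RPMI 1640 with 5% FBS and 2 mM L-glutamine, given 24 h before drug addition, then 48 h exposure at 37 °C, 5% CO2. Cells TCA-fixed, stained with SRB, read at 515 nm. Reported as percent growth of treated cells relative to untreated controls.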

PC-3 = test: Cytotoxicity against human PC3 cells assessed as cell growth at 10^-5 M after 48 hrs by SRB assay; format: functional; settings: PC-3, 48 h, read-out: Activity; procedure, shortened: as §2
SK-MEL-5 = test: Cytotoxicity against human SK-MEL-5 cells assessed as cell growth at 10^-5 M after 48 hrs by SRB assay; format: functional; settings: SK-MEL-5, 48 h, read-out: Activity; procedure, shortened: as §2
[1] = Cytotoxicity against human EKVX cells assessed as cell growth at 10^-5 M after 48 hrs by SRB assay; format: functional; settings: read-out: Activity; procedure, shortened: as §1
UO-31 = test: Cytotoxicity against human UO31 cells assessed as cell growth at 10^-5 M after 48 hrs by SRB assay; format: functional; settings: UO-31, 48 h, read-out: Activity; procedure, shortened: as §3
NCI-H23 = test: Cytotoxicity against human NCI-H23 cells assessed as cell growth at 10^-5 M after 48 hrs by SRB assay; format: functional; settings: NCI-H23, 48 h, read-out: Activity; procedure, shortened: as §2
[2] = molecular target: Epidermal growth factor receptor (Homo sapiens, UniProt P00533); settings: at 10 µM;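 note: EGFR tyrosine kinase activity on a poly(Glu,Tyr) substrate, read out by Kinase-Glo Plus luminescence after a 40 min reaction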
Sequence of Epidermal growth factor receptor (P00533 whole entry): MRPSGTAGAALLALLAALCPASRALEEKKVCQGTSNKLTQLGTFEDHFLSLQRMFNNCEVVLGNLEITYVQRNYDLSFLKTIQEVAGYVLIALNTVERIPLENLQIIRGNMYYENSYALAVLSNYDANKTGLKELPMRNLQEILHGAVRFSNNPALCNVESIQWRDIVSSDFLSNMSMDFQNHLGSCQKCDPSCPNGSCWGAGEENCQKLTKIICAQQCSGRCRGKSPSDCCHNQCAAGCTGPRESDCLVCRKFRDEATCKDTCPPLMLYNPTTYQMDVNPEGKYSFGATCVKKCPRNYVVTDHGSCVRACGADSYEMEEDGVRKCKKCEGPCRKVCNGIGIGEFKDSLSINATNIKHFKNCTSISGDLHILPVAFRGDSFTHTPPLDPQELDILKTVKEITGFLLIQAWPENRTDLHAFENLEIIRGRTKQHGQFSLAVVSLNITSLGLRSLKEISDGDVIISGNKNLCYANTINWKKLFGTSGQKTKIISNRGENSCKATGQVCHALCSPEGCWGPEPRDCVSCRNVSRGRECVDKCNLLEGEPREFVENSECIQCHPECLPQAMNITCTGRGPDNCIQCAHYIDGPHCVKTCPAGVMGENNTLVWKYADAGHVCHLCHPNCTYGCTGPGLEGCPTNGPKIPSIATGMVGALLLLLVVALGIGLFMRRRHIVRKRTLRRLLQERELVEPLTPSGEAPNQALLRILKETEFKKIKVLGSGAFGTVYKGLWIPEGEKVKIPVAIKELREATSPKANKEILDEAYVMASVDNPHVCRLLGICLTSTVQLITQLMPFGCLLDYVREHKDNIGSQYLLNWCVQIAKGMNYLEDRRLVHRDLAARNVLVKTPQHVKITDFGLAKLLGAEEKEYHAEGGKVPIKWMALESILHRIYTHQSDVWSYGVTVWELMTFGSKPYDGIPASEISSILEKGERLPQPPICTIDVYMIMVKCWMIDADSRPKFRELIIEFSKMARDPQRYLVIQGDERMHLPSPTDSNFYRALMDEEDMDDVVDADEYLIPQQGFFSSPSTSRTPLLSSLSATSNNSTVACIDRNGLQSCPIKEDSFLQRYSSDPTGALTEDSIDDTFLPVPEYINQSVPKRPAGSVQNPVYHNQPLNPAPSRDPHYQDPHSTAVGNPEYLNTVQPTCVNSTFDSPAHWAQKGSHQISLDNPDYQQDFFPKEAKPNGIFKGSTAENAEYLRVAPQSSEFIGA

NCI-H226 = test: Cytotoxicity against human NCI-H226 cells assessed as cell growth at 10^-5 M after 48 hrs by SRB assay; format: functional; settings: NCI-H226, 48 h, read-out: Activity; procedure, shortened: as §2
[3] = Cytotoxicity against human NCI-ADR-RES cells assessed as cell growth at 10^-5 M after 48 hrs by SRB assay; format: functional; settings: read-out: Activity; procedure, shortened: as §2
CCRF-CEM = test: Cytotoxicity against human CCRF-CEM cells assessed as cell growth at 10^-5 M after 48 hrs by SRB assay; format: functional; settings: read-out: Activity; procedure, shortened: as §1
ACHN = test: Cytotoxicity against human ACHN cells assessed as cell growth at 10^-5 M after 48 hrs by SRB assay; format: functional; settings: read-out: Activity; procedure, shortened: as §1
UACC-62 = test: Cytotoxicity against human UACC62 cells assessed as cell growth at 10^-5 M after 48 hrs by SRB assay; format: functional; settings: UACC-62, 48 h, read-out: Activity; procedure, shortened: as §3
OVCAR-3 = test: Cytotoxicity against human OVCAR3 cells assessed as cell growth at 10^-5 M after 48 hrs by SRB assay; format: functional; settings: OVCAR-3, 48 h, read-out: Activity; procedure, shortened: as §2
LOX IMVI = test: Cytotoxicity against human LOXIMVI cells assessed as cell growth at 10^-5 M after 48 hrs by SRB assay; format: functional; settings: read-out: Activity; procedure, shortened: as §1
A549 = test: Cytotoxicity against human A549 cells assessed as cell growth at 10^-5 M after 48 hrs by SRB assay; format: functional; settings: A549, 48 h, read-out: Activity; procedure, shortened: as §1
CAKI-1 = test: Cytotoxicity against human Caki1 cells assessed as cell growth at 10^-5 M after 48 hrs by SRB assay; format: functional; settings: CAKI-1, 48 h, read-out: Activity; procedure, shortened: as §1
SK-MEL-28 = test: Cytotoxicity against human SK-MEL-28 cells assessed as cell growth at 10^-5 M after 48 hrs by SRB assay; format: functional; settings: SK-MEL-28, 48 h, read-out: Activity; procedure, shortened: as §2
T47D = test: Cytotoxicity against human T47D cells assessed as cell growth at 10^-5 M after 48 hrs by SRB assay; format: functional; settings: read-out: Activity; procedure, shortened: as §3
BT-549 = test: Cytotoxicity against human BT549 cells assessed as cell growth at 10^-5 M after 48 hrs by SRB assay; format: functional; settings: BT-549, 48 h, read-out: Activity; procedure, shortened: as §1
A498 = test: Cytotoxicity against human A498 cells assessed as cell growth at 10^-5 M after 48 hrs by SRB assay; format: functional; settings: A498, 48 h, read-out: Activity; procedure, shortened: as §1

| Compound | growth at 10 µM (HCT-15) [%] | growth at 10 µM (SNB-75) [%] | growth at 10 µM (RPMI-8226) [%] | growth at 10 µM (M14) [%] | growth at 10 µM (MOLT-4) [%] | growth at 10 µM (MDA-MB-468) [%] | growth at 10 µM (HOP-62) [%] | growth at 10 µM (SF-295) [%] | growth at 10 µM (SK-OV-3) [%] | growth at 10 µM (HCT-116) [%] | growth at 10 µM (NCI-H322M) [%] | growth at 10 µM (Malme-3M) [%] | growth at 10 µM (SF-268) [%] | growth at 10 µM (SW-620) [%] | growth at 10 µM (PC-3) [%] | growth at 10 µM (SK-MEL-5) [%] | growth at 10 µM [1] [%] | growth at 10 µM (UO-31) [%] | growth at 10 µM (NCI-H23) [%] | inhibition [2] [%] | also measured |
| --- | --- | --- | --- | --- | --- | --- | --- | --- | --- | --- | --- | --- | --- | --- | --- | --- | --- | --- | --- | --- | --- |
| CCOC(=O)/C(C#N)=C\Nc1ccc2ncnc(Nc3ccc(Cl)cc3Cl)c2c1 | 92.7 | 91.3 | 79.5 | 106 | 58.8 | 56.4 | 101 | 82.2 | 97 | 92.9 | 75.7 | 140 | 73 | 100 | 59.3 | 78.3 | 41.7 | 42 | 99.5 | 92 | growth at 10 µM (NCI-H226): 99.8%; growth at 10 µM [3]: 85.4%; growth at 10 µM (CCRF-CEM): 70.9%; growth at 10 µM (ACHN): 62.9%; growth at 10 µM (UACC-62): 90%; growth at 10 µM (OVCAR-3): 67.6%; growth at 10 µM (LOX IMVI): 87.5%; growth at 10 µM (A549): 72.1%; growth at 10 µM (CAKI-1): 39%; growth at 10 µM (SK-MEL-28): 109%; growth at 10 µM (T47D): 58.6%; growth at 10 µM (BT-549): 89.6%; growth at 10 µM (A498): 48.7% |
| C#Cc1cccc(Nc2ncnc3ccc(N/C=C(\C#N)C(=O)OCC)cc23)c1 | 94.2 | 92.5 | 101 | 114 | 87.5 | 40.4 | 99.9 | 95.6 | 97 | 103 | 52.3 | 119 | 94.4 | 105 | 91.4 | 89.4 | 31.9 | 58.6 | 98.2 | 95 | growth at 10 µM (NCI-H226): 89.8%; growth at 10 µM [3]: 100%; growth at 10 µM (CCRF-CEM): 103%; growth at 10 µM (ACHN): 63.1%; growth at 10 µM (UACC-62): 104%; growth at 10 µM (OVCAR-3): 78.7%; growth at 10 µM (LOX IMVI): 103%; growth at 10 µM (A549): 85.1%; growth at 10 µM (CAKI-1): 56.1%; growth at 10 µM (SK-MEL-28): 103%; growth at 10 µM (T47D): 73.4%; growth at 10 µM (BT-549): 99.6%; growth at 10 µM (A498): 82.5% |
| CCOC(=O)/C(C#N)=C\Nc1ccc2ncnc(Nc3ccc(Cl)cc3)c2c1 | 84.9 | 86.3 | 62.9 | 106 | 50.1 | 26.6 | 107 | 74.3 | 85 | 84.5 | 22.6 | 142 | 76.1 | 97.3 | 60.6 | 72 | 20.6 | 43 | 92.5 | 100 | growth at 10 µM (NCI-H226): 99.3%; growth at 10 µM [3]: 72%; growth at 10 µM (CCRF-CEM): 50.1%; growth at 10 µM (ACHN): 51.2%; growth at 10 µM (UACC-62): 103%; growth at 10 µM (OVCAR-3): 50.2%; growth at 10 µM (LOX IMVI): 87.5%; growth at 10 µM (A549): 66.1%; growth at 10 µM (CAKI-1): 32.6%; growth at 10 µM (SK-MEL-28): 105%; growth at 10 µM (T47D): 72.7%; growth at 10 µM (BT-549): 76.1%; growth at 10 µM (A498): 53.1% |
